# Legend:
# Mus musculus [1] = experiment: Anticonvulsant activity in po dosed mouse assessed as inhibition of MES-induced tonic seizures; assay type: functional
# Summary of the method: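 Mice were dosed orally 2 h before maximal electroshock. The read-out was protection from tonic convulsions, and an ED50 was derived.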
# Homo sapiens [2] = species: Homo sapiens; experiment: Toxicity in human assessed as ataxia; assay type: organism-based; settings: in vivo
# Meriones unguiculatus [3] = experiment: Neuroprotective activity against middle cerebral artery occlusion-induced focal cerebral ischemia in Mongolian gerbils assessed as reduction in infarct volume at 6 mg/kg, iv bid; assay type: functional; parameters: scale not given: the % may be the effect or the level left
# Homo sapiens [4] = species: Homo sapiens; experiment: Toxicity in human assessed as dizziness; assay type: organism-based; settings: in vivo
# Meriones unguiculatus [5] = species: Meriones unguiculatus; experiment: Neuroprotective activity against middle cerebral artery occlusion-induced focal cerebral ischemia in Mongolian gerbils assessed survival of hippocampal CA1 neurons; assay type: functional
# [6] = Displacement of [3H]AMPA from AMPA receptor in rat cortical membrane; assay type: cell membranes
# Glutamate NMDA receptor [7] = experiment: Inhibition of NMDA receptor glutamate site from rat cortical membrane
# [8] = Displacement of [3H]kainate from kainate receptor in rat cortical membrane; assay type: cell membranes
# Rattus norvegicus [9] = experiment: Neuroprotective effect against middle cerebral artery occlusion-induced focal cerebral ischemia in iv dosed spontaneously hypertensive rat brain after 1 to 5 hrs of occlusion; assay type: functional
# Glutamate NMDA receptor [10] = experiment: Inhibition of NMDA receptor glycine site from rat cortical membrane
# Rattus norvegicus [11] = experiment: Anticonvulsant activity in ip dosed rat assessed as inhibition of MES-induced tonic seizures; assay type: functional
# Rattus norvegicus [12] = experiment: Neuroprotective effect against middle cerebral artery occlusion-induced focal cerebral ischemia in spontaneously hypertensive rat at 20 mg/kg, iv after 3 hrs of occlusion; assay type: functional
# [13] = target: T1, Solute carrier family 22 member 11 (Homo sapiens, UniProt Q9NSA0); experiment: Inhibition of human OAT4
# T1 sequence (Q9NSA0 whole entry): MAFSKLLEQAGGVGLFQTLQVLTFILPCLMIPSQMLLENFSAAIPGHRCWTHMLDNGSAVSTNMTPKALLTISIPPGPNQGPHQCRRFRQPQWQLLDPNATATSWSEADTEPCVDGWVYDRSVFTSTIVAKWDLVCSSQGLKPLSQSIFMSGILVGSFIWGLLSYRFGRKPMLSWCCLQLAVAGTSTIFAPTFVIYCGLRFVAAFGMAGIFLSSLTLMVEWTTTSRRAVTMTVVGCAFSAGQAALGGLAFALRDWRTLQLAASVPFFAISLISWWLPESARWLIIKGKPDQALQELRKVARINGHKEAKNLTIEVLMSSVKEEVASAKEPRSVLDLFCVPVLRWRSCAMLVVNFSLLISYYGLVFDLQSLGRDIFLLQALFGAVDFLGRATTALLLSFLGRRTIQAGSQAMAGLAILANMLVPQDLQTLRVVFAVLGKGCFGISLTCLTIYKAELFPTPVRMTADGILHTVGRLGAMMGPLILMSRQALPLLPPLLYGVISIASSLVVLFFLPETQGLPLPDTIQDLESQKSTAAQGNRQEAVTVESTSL
# Rattus norvegicus [14] = experiment: Neuroprotective effect against middle cerebral artery occlusion-induced focal cerebral ischemia in spontaneously hypertensive rat at 20 mg/kg, iv after 2 hrs of occlusion; assay type: functional
# [15] = target: T2, Solute carrier family 22 member 6 (Homo sapiens, UniProt Q4U2R8); experiment: Inhibition of human OAT1
# T2 sequence (Q4U2R8 whole entry): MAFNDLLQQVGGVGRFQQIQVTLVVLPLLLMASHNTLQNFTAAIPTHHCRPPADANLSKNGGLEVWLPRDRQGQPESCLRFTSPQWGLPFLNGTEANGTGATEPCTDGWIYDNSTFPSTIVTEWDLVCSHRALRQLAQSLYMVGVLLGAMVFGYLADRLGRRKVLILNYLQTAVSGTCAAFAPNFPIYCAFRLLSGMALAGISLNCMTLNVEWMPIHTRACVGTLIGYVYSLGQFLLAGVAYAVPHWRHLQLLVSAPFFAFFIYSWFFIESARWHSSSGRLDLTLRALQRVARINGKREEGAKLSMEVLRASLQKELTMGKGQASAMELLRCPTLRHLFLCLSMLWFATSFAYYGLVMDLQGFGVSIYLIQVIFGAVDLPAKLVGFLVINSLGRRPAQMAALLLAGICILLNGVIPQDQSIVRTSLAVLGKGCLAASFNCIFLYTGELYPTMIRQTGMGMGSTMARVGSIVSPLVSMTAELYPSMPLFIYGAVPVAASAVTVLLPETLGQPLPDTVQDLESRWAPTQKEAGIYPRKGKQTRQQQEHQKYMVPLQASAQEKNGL
# Rattus norvegicus [16] = experiment: […] effect against middle cerebral artery occlusion-induced focal cerebral ischemia in spontaneously hypertensive rat assessed as reduction in infarct volume at 20 mg/kg, iv after 2 hrs of occlusion; assay type: functional; parameters: scale not given: the % may be the effect or the level left
# [17] = target: T3, Organic anion transporter 3 (Homo sapiens, UniProt Q8TCC7); experiment: Inhibition of human OAT3
# T3 sequence (Q8TCC7 whole entry): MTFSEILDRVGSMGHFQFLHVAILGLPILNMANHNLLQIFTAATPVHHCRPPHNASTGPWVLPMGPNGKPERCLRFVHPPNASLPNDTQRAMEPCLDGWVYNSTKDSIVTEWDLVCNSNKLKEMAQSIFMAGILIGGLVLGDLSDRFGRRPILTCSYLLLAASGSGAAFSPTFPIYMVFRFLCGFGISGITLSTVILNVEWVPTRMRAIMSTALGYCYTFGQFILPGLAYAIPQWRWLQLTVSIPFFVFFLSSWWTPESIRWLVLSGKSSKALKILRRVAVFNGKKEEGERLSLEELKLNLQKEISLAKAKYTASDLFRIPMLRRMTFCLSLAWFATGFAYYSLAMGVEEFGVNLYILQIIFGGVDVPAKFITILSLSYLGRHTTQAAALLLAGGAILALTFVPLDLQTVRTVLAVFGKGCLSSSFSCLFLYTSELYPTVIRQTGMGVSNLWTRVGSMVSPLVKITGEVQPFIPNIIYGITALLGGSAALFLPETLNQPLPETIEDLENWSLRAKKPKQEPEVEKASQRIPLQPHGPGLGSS
# Glutamate NMDA receptor [18] = experiment: Displacement of [3H](E)-3-(2-carboxy-2-phenylvinyl)-4,6-dichloro-1H-indole-2-carboxylic acid from NMDA receptor glutamate site from rat cortical membrane
# Mus musculus [19] = experiment: Anticonvulsant activity in po dosed mouse assessed as inhibition of PTZ-induced seizures; assay type: functional
# [20] = Antagonist activity at AMPA receptor in rat cortical membrane assessed as inhibition of AMPA-induced calcium accumulation; assay type: functional, cell membranes
# Mus musculus [21] = experiment: Anticonvulsant activity in ip dosed DBA2 mouse assessed as inhibition of sound-induced clonic seizures; assay type: functional
# Homo sapiens [22] = species: Homo sapiens; experiment: Antiepileptic activity in human patient assessed as reduction in refractory partial seizures; assay type: functional; parameters: scale not given: the % may be the effect or the level left
# [23] = Solubility of the compound at pH 7.4; assay type: physicochemical; settings: buffer
# Rattus norvegicus [24] = experiment: Anticonvulsant activity in po dosed rat assessed as inhibition of MES-induced tonic seizures; assay type: functional
compound,measurement,setting,value
Nc1ccncc1 [DALFAMPRIDINE],ED50,Mus musculus [1],8.4 mg/kg
O=C1C[C@@H]2OCC=C3CN4CC[C@]56c7ccccc7N1[C@H]5[C@H]2[C@H]3C[C@H]46 [STRYCHNINE],ED50,Mus musculus [1],17.4 mg/kg
CC(=O)N1N=C(c2ccc(N)cc2)c2cc3c(cc2C[C@H]1C)OCO3 [TALAMPANEL],ED50,Mus musculus [1],8.6 mg/kg
same,Activity,Homo sapiens [2],26%
same,Activity,Meriones unguiculatus [3],47%
same,Activity,Homo sapiens [4],52%
same,Activity,Meriones unguiculatus [5],25%
O=c1[nH]c2cc(C(F)(F)F)c(N3CCOCC3)cc2n(CP(=O)(O)O)c1=O [FANAPANEL],IC50,[6],120 nM
same,IC50,Glutamate NMDA receptor [7],2800 nM
same,IC50,[8],2.5 µM
same,Activity,Rattus norvegicus [9],19%
same,IC50,Glutamate NMDA receptor [10],5.15 µM
same,ED50,Rattus norvegicus [11],13 mg/kg
O=C(O)Cn1c(=O)c(=O)[nH]c2cc([N+](=O)[O-])c(-n3ccnc3)cc21 [ZONAMPANEL],Ki,[6],96 nM
same,Activity,Rattus norvegicus [12],35%
same,IC50,[13],300 µM
same,IC50,Glutamate NMDA receptor [7],> 100000 nM
same,IC50,[8],4.6 µM
same,Activity,Rattus norvegicus [14],45%
same,IC50,[15],3 µM
same,IC50,Glutamate NMDA receptor [10],> 100 µM
same,Activity,Rattus norvegicus [16],55%
same,IC50,[17],6.6 µM
CN1CCc2cc3c(cc2[C@H]1[C@@H]1OC(=O)c2c1ccc1c2OCO1)OCO3 [BICUCULLINE],ED50,Mus musculus [1],14.6 mg/kg
Oc1nc2cc(-n3ccnc3)c(-n3ccnc3)cc2nc1O,Ki,[6],820 nM
O=C(O)CCS [MERCAPTOPROPIONIC ACID],ED50,Mus musculus [1],17.1 mg/kg
N#Cc1ccc2nc(O)c(O)nc2c1,Ki,[6],5000 nM
C[C@H](NCc1cc([N+](=O)[O-])cc2nc(O)c(O)nc12)P(=O)(O)O,IC50,[6],170 nM
same,IC50,Glutamate NMDA receptor [18],32 nM
N#Cc1ccccc1-c1cc(-c2ccccn2)cn(-c2ccccc2)c1=O [PERAMPANEL],ED50,Mus musculus [1],1.6 mg/kg
same,ED50,Mus musculus [19],0.94 mg/kg
same,IC50,[20],93 nM
same,ED50,Mus musculus [21],0.47 mg/kg
same,Activity,Homo sapiens [22],40%
O=c1[nH]c2cc([N+](=O)[O-])cc(CNCP(=O)(O)O)c2[nH]c1=O,IC50,[6],290 nM
same,solubility,[23],6600 µg/mL
same,IC50,Glutamate NMDA receptor [7],490 nM
same,IC50,[8],4.2 µM
same,ED50,Rattus norvegicus [24],5 mg/kg
same,IC50,Glutamate NMDA receptor [10],1.16 µM
CN1CCC[C@H]1c1cccnc1 [NICOTINE],ED50,Mus musculus [1],22.7 mg/kg
O=[N+]([O-])c1ccc2nc(O)c(O)nc2c1,Ki,[6],2000 nM
